Source: ChEMBL document CHEMBL1649147, “Antistaphylococcal activity of dihydrophthalazine antifolates, a family of novel antibacterial drugs” (2009)
In brackets after ≈: the same amount, converted by molar mass.

Assays:
Staphylococcus aureus [1] = experiment: Antibacterial activity against Tmp-susceptible coagulase-negative Staphylococcus aureus by agar dilution method; type: functional
Summary of the method: (§1)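 MICs by agar dilution on Mueller-Hinton agar following CLSI guidelines. S. aureus ATCC 29213 and E. faecalis ATCC 29212 were run as quality controls with each set, and test-strain MICs were kept only if control MICs fell within acceptable ranges.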

[2] = test system: Staphylococcus epidermidis; experiment: Antibacterial activity against methicillin-resistant, Linezolid non-susceptible coagulase-negative Staphylococcus epidermidis 345 after 50 passages by agar dilution method; type: functional
Summary of the method: (§2)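 Daily serial passage for up to 50 days at 35°C for 24 h in 1 ml MHB. Each transfer used 10 µl from the tube nearest the MIC (1–2 dilutions below) with the same turbidity as the drug-free control. MICs were measured by agar dilution, with changes given as log2 steps.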

[3] = test system: coagulase-negative staphylococci; experiment: Antibacterial activity against methicillin-susceptible coagulase-negative staphylococci by agar dilution method
Staphylococcus aureus [4] = experiment: Antibacterial activity against methicillin-susceptible Staphylococcus aureus by agar dilution method; type: functional
Summary of the method: (§3)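 Agar dilution on Mueller-Hinton agar per CLSI guidelines. S. aureus ATCC 29213 and E. faecalis ATCC 29212 were run with each set, and test MICs were accepted only when the control strains fell within acceptable ranges.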

Staphylococcus aureus [5] = experiment: Antibacterial activity against vancomycin-resistant Staphylococcus aureus VRS1 by broth macrodilution method; type: functional
Summary of the method: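 Michigan VRSA strain, one of 12 staphylococci later used in time-kill studies. MIC was determined by broth macrodilution and reported in μg/ml.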

Staphylococcus aureus [6] = experiment: Antibacterial activity against Tmp-susceptible Staphylococcus aureus by agar dilution method; type: functional; summary of the method: as §1
Staphylococcus aureus [7] = experiment: Antibacterial activity against methicillin-susceptible, vancomycin-intermediate Staphylococcus aureus 505 by broth macrodilution method; type: functional
Staphylococcus aureus [8] = experiment: Antibacterial activity against methicillin-resistant Staphylococcus aureus 507 by broth macrodilution method; type: functional
[9] = test system: Staphylococcus epidermidis; experiment: Antibacterial activity against methicillin-susceptible coagulase-negative Staphylococcus epidermidis 057 by broth macrodilution method; type: functional
[10] = test system: Staphylococcus epidermidis; experiment: Antibacterial activity against methicillin-resistant coagulase-negative Staphylococcus epidermidis 074 by broth macrodilution method; type: functional
Staphylococcus aureus [11] = experiment: Antibacterial activity against methicillin-resistant and vancomycin-resistant Staphylococcus aureus VRS1 by agar dilution method; type: functional; summary of the method: as §3
Staphylococcus aureus [12] = experiment: Antibacterial activity against methicillin-resistant Staphylococcus aureus ATCC 43300 by broth macrodilution method; type: functional; details: ATCC43300
[13] = test system: Staphylococcus epidermidis; experiment: Antibacterial activity against methicillin-resistant coagulase-negative Staphylococcus epidermidis 197 after 50 passages by agar dilution method; type: functional; summary of the method: as §2
[14] = test system: Staphylococcus epidermidis; experiment: Antibacterial activity against methicillin-resistant coagulase-negative Staphylococcus epidermidis 197 by broth macrodilution method; type: functional
[15] = test system: Staphylococcus epidermidis; experiment: Antibacterial activity against methicillin-susceptible coagulase-negative Staphylococcus epidermidis 051 after 50 passages by agar dilution method; type: functional; summary of the method: as §2
[16] = test system: coagulase-negative staphylococci; experiment: Antibacterial activity against Tmp-susceptible coagulase-negative staphylococci by agar dilution method
Staphylococcus aureus [17] = experiment: Antibacterial activity against methicillin-resistant Staphylococcus aureus 145 by broth macrodilution method; type: functional
[18] = test system: Staphylococcus epidermidis; experiment: Antibacterial activity against methicillin-resistant coagulase-negative Staphylococcus epidermidis 345 by broth macrodilution method; type: functional
[19] = test system: Staphylococcus epidermidis; experiment: Antibacterial activity against methicillin-resistant, vancomycin-intermediate coagulase-negative Staphylococcus epidermidis 225 by agar dilution method; type: functional; summary of the method: as §3
[20] = test system: coagulase-negative staphylococci; experiment: Antibacterial activity against Tmp-resistant coagulase-negative staphylococci by agar dilution method
Staphylococcus aureus [21] = experiment: Antibacterial activity against methicillin-susceptible Staphylococcus aureus ATCC 29213 after 50 passages by agar dilution method; type: functional; details: ATCC29213
Summary of the method: (§4)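 Daily serial passage for up to 50 days at 35°C for 24 h in 1 ml MHB. […] Each transfer used 10 µl from the tube nearest the MIC (1–2 dilutions below) with the same turbidity as the drug-free control. […] MICs were measured by agar dilution, with changes given as log2 steps.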

[22] = test system: Staphylococcus epidermidis; experiment: Antibacterial activity against methicillin-susceptible coagulase-negative Staphylococcus epidermidis 051 by broth macrodilution method; type: functional
Staphylococcus aureus [23] = experiment: microbe, parasite or virus in culture; details: 505
[24] = test system: Staphylococcus epidermidis; experiment: Antibacterial activity against methicillin-susceptible coagulase-negative Staphylococcus epidermidis 057 after 10 passages by agar dilution method; type: functional; summary of the method: as §4
Staphylococcus aureus [25] = experiment: Antibacterial activity against methicillin-susceptible Staphylococcus aureus ATCC 29213 by broth macrodilution method; type: functional; details: ATCC29213
[26] = test system: coagulase-negative staphylococci; experiment: Antibacterial activity against methicillin-resistant coagulase-negative staphylococci by agar dilution method
Staphylococcus aureus [27] = experiment: Antibacterial activity against methicillin-susceptible Staphylococcus aureus 505 by broth macrodilution method; type: functional
[28] = test system: Staphylococcus epidermidis; experiment: Antibacterial activity against methicillin-resistant, Linezolid non-susceptible coagulase-negative Staphylococcus epidermidis 345 by agar dilution method; type: functional
[29] = test system: Staphylococcus epidermidis; experiment: Antibacterial activity against methicillin-resistant coagulase-negative Staphylococcus epidermidis 225 by broth macrodilution method; type: functional
Staphylococcus aureus [30] = experiment: Antibacterial activity against methicillin-resistant Staphylococcus aureus by agar dilution method; type: functional; summary of the method: as §3
Staphylococcus aureus [31] = experiment: Antibacterial activity against Tmp-resistant Staphylococcus aureus by agar dilution method; type: functional; summary of the method: as §1
Staphylococcus aureus [32] = experiment: Antibacterial activity against methicillin-resistant Staphylococcus aureus 145 after 50 passages by agar dilution method; type: functional
Summary of the method: (§5)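 Serial passage under drug. Inoculum was ~1 × 10^6 CFU/ml from overnight MHA growth, in 1 ml MHB at 35°C for 24 h. Drug ranged from 4 log2 steps above to 3 log2 steps below the MIC. […] MIC change is given as log2 steps.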

[33] = test system: Staphylococcus epidermidis; experiment: Antibacterial activity against methicillin-resistant, vancomycin-intermediate coagulase-negative Staphylococcus epidermidis 225 after 50 passages by agar dilution method; type: functional; summary of the method: as §4
Staphylococcus aureus [34] = experiment: Antibacterial activity against methicillin-resistant and vancomycin-resistant Staphylococcus aureus VRS1 after 50 passages by agar dilution method; type: functional; summary of the method: as §4
Staphylococcus aureus [35] = experiment: Antibacterial activity against methicillin-resistant Staphylococcus aureus ATCC 43300 after 50 passages by agar dilution method; type: functional; details: ATCC43300; summary of the method: as §5
[36] = test system: Staphylococcus epidermidis; experiment: Antibacterial activity against methicillin-susceptible coagulase-negative Staphylococcus epidermidis 057 after 50 passages by agar dilution method; type: functional; summary of the method: as §2
Staphylococcus aureus [37] = experiment: Antibacterial activity against methicillin-susceptible, vancomycin-intermediate Staphylococcus aureus 505 after 50 passages by agar dilution method; type: functional; summary of the method: as §4

| SMILES | MIC (Staphylococcus aureus [1]) | MIC [2] | MIC [3] | MIC90 [3] | MIC50 (Staphylococcus aureus [4]) | MIC90 (Staphylococcus aureus [4]) | MIC50 (Staphylococcus aureus [6]) | MIC90 (Staphylococcus aureus [6]) | MIC [9] | MIC [10] | MIC [13] | MIC [14] | MIC [15] | MIC50 [16] | MIC90 [16] | MIC [18] | MIC [19] | MIC50 [20] | MIC (Staphylococcus aureus [21]) | MIC [22] | also measured |
| --- | --- | --- | --- | --- | --- | --- | --- | --- | --- | --- | --- | --- | --- | --- | --- | --- | --- | --- | --- | --- | --- |
| CCC[C@@H]1C[C@@H](C(=O)N[C@@H]([C@H]2O[C@H](SC)[C@H](O)[C@@H](O)[C@H]2O)[C@H](C)Cl)N(C)C1 [CLINDAMYCIN] | ≤ 0.06 µg/mL | 4 µg/mL (≈ 9.41 µM) | 0.125 µg/mL (≈ 0.294 µM) | 0.125 µg/mL (≈ 0.294 µM) | 0.125 µg/mL (≈ 0.294 µM) | > 32 µg/mL | > 32 µg/mL | > 32 µg/mL | 0.125 µg/mL (≈ 0.294 µM) | 0.25 µg/mL (≈ 0.588 µM) | 2 µg/mL (≈ 4.71 µM) | 0.125 µg/mL (≈ 0.294 µM) | 4 µg/mL (≈ 9.41 µM) | 0.125 µg/mL (≈ 0.294 µM) | > 32 µg/mL | 1 µg/mL (≈ 2.35 µM) | > 32 µg/mL | 2 µg/mL (≈ 4.71 µM) | 32 µg/mL (≈ 75.3 µM) | 0.125 µg/mL (≈ 0.294 µM) | MIC (Staphylococcus aureus [5]): > 512 µg/mL; MIC (Staphylococcus aureus [7]): 0.125 µg/mL (≈ 0.294 µM); MIC (Staphylococcus aureus [8]): 512 µg/mL (≈ 1200 µM); MIC (Staphylococcus aureus [11]): > 32 µg/mL; MIC (Staphylococcus aureus [12]): > 32 µg/mL; MIC (Staphylococcus aureus [17]): > 32 µg/mL; MIC (Staphylococcus aureus [23]): > 128 µg/mL; MIC [24]: > 128 µg/mL; MIC (Staphylococcus aureus [25]): 0.125 µg/mL (≈ 0.294 µM); MIC50 [26]: 0.25 µg/mL (≈ 0.588 µM); MIC (Staphylococcus aureus [27]): 0.125 µg/mL (≈ 0.294 µM); MIC [28]: 2 µg/mL (≈ 4.71 µM); MIC [29]: > 128 µg/mL |
| CC(=O)NC[C@H]1CN(c2ccc(N3CCOCC3)c(F)c2)C(=O)O1 [LINEZOLID] | 1 µg/mL (≈ 2.96 µM) | 128 µg/mL (≈ 379 µM) | 1 µg/mL (≈ 2.96 µM) | 2 µg/mL (≈ 5.93 µM) | 2 µg/mL (≈ 5.93 µM) | 2 µg/mL (≈ 5.93 µM) | 2 µg/mL (≈ 5.93 µM) | 2 µg/mL (≈ 5.93 µM) | 2 µg/mL (≈ 5.93 µM) | 1 µg/mL (≈ 2.96 µM) | 32 µg/mL (≈ 94.9 µM) | 2 µg/mL (≈ 5.93 µM) | 128 µg/mL (≈ 379 µM) | 1 µg/mL (≈ 2.96 µM) | 2 µg/mL (≈ 5.93 µM) | 64 µg/mL (≈ 190 µM) | 2 µg/mL (≈ 5.93 µM) | 1 µg/mL (≈ 2.96 µM) | 16 µg/mL (≈ 47.4 µM) | 2 µg/mL (≈ 5.93 µM) | MIC50 (Staphylococcus aureus [30]): 2 µg/mL (≈ 5.93 µM); MIC90 (Staphylococcus aureus [30]): 2 µg/mL (≈ 5.93 µM); MIC (Staphylococcus aureus [31]): 1 µg/mL (≈ 2.96 µM); MIC50 (Staphylococcus aureus [31]): 1 µg/mL (≈ 2.96 µM); MIC90 (Staphylococcus aureus [31]): 2 µg/mL (≈ 5.93 µM); MIC (Staphylococcus aureus [32]): 16 µg/mL (≈ 47.4 µM); MIC [33]: 16 µg/mL (≈ 47.4 µM); MIC (Staphylococcus aureus [34]): 32 µg/mL (≈ 94.9 µM); MIC90 [20]: 2 µg/mL (≈ 5.93 µM); MIC (Staphylococcus aureus [35]): 64 µg/mL (≈ 190 µM); MIC [36]: 64 µg/mL (≈ 190 µM); MIC50 [26]: 1 µg/mL (≈ 2.96 µM); MIC90 [26]: 2 µg/mL (≈ 5.93 µM); MIC [28]: 32 µg/mL (≈ 94.9 µM); MIC (Staphylococcus aureus [37]): 16 µg/mL (≈ 47.4 µM); MIC [29]: 2 µg/mL (≈ 5.93 µM) |
